From ChEMBL document CHEMBL1268910, “Assessment of structurally diverse philanthotoxin analogues for inhibitory activity on ionotropic glutamate receptor subtypes: discovery of nanomolar, nonselective, and use-dependent antagonists” (J Med Chem, 2010)
Calls of active or inactive are those of the source. The rule behind the calls is not given here.

Tests used:
[1] = Selectivity ratio of IC50 for NR1-1a/NR2A receptor to IC50 for GluR1
[2] = test system: Glutamate receptor ionotropic, AMPA 1 (GluA1i); experiment: Antagonist activity at GluR1 expressed in Xenopus laevis oocytes assessed as inhibition of glutamate-induced current at -80mV holding potential by two-electrode voltage-clamp electrophysiology; settings: Oocyte
[3] = biological target: T1, Glutamate NMDA receptor; GRIN1/GRIN2A (Homo sapiens, UniProt Q05586+Q12879); experiment: Antagonist activity at NR1-1a/NR2A receptor expressed in Xenopus laevis oocytes assessed as inhibition of glutamate/glycine-induced current at -40mV holding potential by two-electrode voltage-clamp electrophysiology; assay type: functional, cell-based; settings: Oocyte
Outline: (§1)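 Holding-potential dependence was measured in oocytes expressing GluA1i or GluN1/2A at -40, -60 and -80 mV by two-electrode voltage clamp. One fixed toxin concentration, chosen from the -60 mV concentration-response data, was co-applied with 100 μM glutamate (GluA1i) or with glutamate plus glycine at 100 μM each (GluN1/2A). The read-out was the reduction in receptor current.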

[4] = test system: Glutamate receptor ionotropic, AMPA 1 (GluA1i); experiment: Antagonist activity at GluR1 expressed in Xenopus laevis oocytes assessed as inhibition of glutamate-induced current at 0.1 uM at -60mV holding potential by two-electrode voltage-clamp electrophysiology; settings: Oocyte
[5] = test system: Glutamate receptor ionotropic, AMPA 1 (GluA1i); experiment: Antagonist activity at GluR1 expressed in Xenopus laevis oocytes assessed as inhibition of glutamate-induced current at -40mV holding potential by two-electrode voltage-clamp electrophysiology; settings: Oocyte
[6] = biological target: T1, Glutamate NMDA receptor; GRIN1/GRIN2A; experiment: Antagonist activity at NR1-1a/NR2A receptor expressed in Xenopus laevis oocytes assessed as inhibition of glutamate/glycine-induced current at -60mV holding potential by two-electrode voltage-clamp electrophysiology; assay type: functional, cell-based, Oocyte
Outline: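 Two-electrode voltage clamp at -60 mV holding potential on Xenopus oocytes expressing homomeric GluA1i or heteromeric GluN1/2A. Antagonist was co-applied with agonist: 100 μM glutamate for GluA1i, and 100 μM glutamate plus 100 μM glycine for GluN1/2A. IC50 came from concentration-inhibition curves of normalized currents (n = 3). The error term is given as the % difference between the IC50 and antilog(logIC50 + SEM).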

[7] = biological target: T1, Glutamate NMDA receptor; GRIN1/GRIN2A; experiment: Antagonist activity at NR1-1a/NR2A receptor expressed in Xenopus laevis oocytes assessed as inhibition of glutamate/glycine-induced current at -80mV holding potential by two-electrode voltage-clamp electrophysiology; assay type: functional, cell-based; settings: Oocyte; outline: as §1
[8] = biological target: T1, Glutamate NMDA receptor; GRIN1/GRIN2A; experiment: Antagonist activity at NR1-1a/NR2A receptor expressed in Xenopus laevis oocytes assessed as inhibition of glutamate/glycine-induced current at 10 uM at -60mV holding potential by two-electrode voltage-clamp electrophysiology; assay type: functional, cell-based; settings: Oocyte
Outline: (§2)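 Single-concentration screen at 0.1 and 10 μM by two-electrode voltage clamp (-60 mV) in Xenopus oocytes. Toxin was co-applied with 100 μM glutamate (GluA1i) or with 100 μM glutamate plus 100 μM glycine (GluN1/2A). Percent inhibition was taken from the decrease in agonist-evoked current.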

[9] = biological target: T1, Glutamate NMDA receptor; GRIN1/GRIN2A; experiment: Antagonist activity at NR1-1a/NR2A receptor expressed in Xenopus laevis oocytes assessed as inhibition of glutamate/glycine-induced current at 0.1 uM at -60mV holding potential by two-electrode voltage-clamp electrophysiology; assay type: functional, cell-based; settings: Oocyte; outline: as §2

With NCCCNCCCCNCCCNC(=O)[C@H](CC1CCCCC1)NC(=O)C1CCCCC1 the Ratio IC50 [1] was 31, the inhibition [2] was “Active” and the inhibition [3] was “Active”. For the same molecule, the inhibition [4] was 35%, the inhibition [5] was “Active” and the IC50 [6] was 0.656 µM. For the same molecule, the inhibition [7] was “Active”.
With CCCC(=O)N[C@@H](Cc1ccc(O)cc1)C(=O)NCCCNCCCCNCCCN [PHILANTHOTOXIN 343] the inhibition [3] was “Active”, the inhibition [8] was 61% and the IC50 [6] was 2.74 µM. For the same molecule, the inhibition [9] was 9% and the inhibition [7] was “Active”.
With NCCCNCCCCNCCCNC(=O)[C@H](CC1CCCCC1)NC(=O)c1ccc(-c2ccccc2)cc1 the Ratio IC50 [1] was 17, the inhibition [2] was “Active” and the inhibition [3] was “Active”. The inhibition [4] was 35%, the inhibition [5] was “Active” and the IC50 [6] was 1.45 µM. The inhibition [7] was “Active”.
In the case of NCCCNCCCCNCCCNC(=O)[C@H](CC1CCCCC1)NC(=O)CC12CC3CC(CC(C3)C1)C2, the Ratio IC50 [1] is reported as 8, the inhibition [2] is reported as “Active” and the inhibition [3] is reported as “Active”. The inhibition [4] was 35%, the inhibition [5] was “Active” and the IC50 [6] was 0.794 µM. The inhibition [7] was “Active”.
Work on NCCCNCCCCNCCCNC(=O)[C@H](CNC(=O)Cc1ccccc1)NC(=O)C1CCCCC1 yielded an inhibition [4] of 35% and an IC50 [6] of 2.81 µM.
Work on NCCCNCCCCNCCCNC(=O)[C@H](CCCNC(=O)Cc1ccccc1)NC(=O)C1CCCCC1 yielded an inhibition [4] of 35% and an IC50 [6] of 1.03 µM.
With CCCC(=O)N[C@@H](CC1CCCCC1)C(=O)NCCCNCCCCNCCCN the Ratio IC50 [1] was 137, the inhibition [2] was “Active” and the inhibition [3] was “Active”. For the same molecule, the inhibition [4] was 35%, the inhibition [5] was “Active” and the IC50 [6] was 4.38 µM. For the same molecule, the inhibition [7] was “Active”.
With NCCCNCCCCNCCCNC(=O)[C@H](CC1CCCCC1)NC(=O)Cc1cccc2ccccc12 the Ratio IC50 [1] was 1, the inhibition [2] was “Active” and the inhibition [3] was “Active”. The inhibition [4] was 35%, the inhibition [8] was 92% and the inhibition [5] was “Active”. The IC50 [6] was 0.047 µM, the inhibition [9] was 63% and the inhibition [7] was “Active”.
With NCCCNCCCCNCCCNC(=O)[C@H](CC1CCCCC1)NC(=O)C1CC1 the inhibition [3] was “Active”, the IC50 [6] was 2.57 µM and the inhibition [7] was “Active”.
